The target in the test is O-acetylserine sulfhydrylase (Mycobacterium tuberculosis (strain ATCC 25618 / H37Rv), UniProt P9WP55). The test is described as follows: Inhibition of Mycobacterium tuberculosis CysK1 using O-acetyl-L-serine as substrate assessed as L-cycteine formation after 5 mins by spectrophotometric analysis. The procedure, abridged: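 Dose–response: serial 1:3 dilutions prepared in 50% DMSO (final DMSO 5%). Final mix was 100 mM MOPS pH 7.0, 2 mM O-acetyl-L-serine, […] CysK1, preincubated 5 min at room temperature. The reaction was started with sodium sulphide (final 1 mM). Aliquots taken at time intervals were assayed for L-cysteine by acid-ninhydrin. Specific activity vs concentration was fitted to a sigmoid for IC50.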

pIC50: −log10 of the molar value.

As usually defined, the pIC50 is the negative decadic logarithm of the IC50, by convention in mol/L. Turning to `Cc1ccccc1C1NC(=S)Nc2c1c(=O)nc1sc([N+](=O)[O-])cn21` (configuration not stated), the pIC50 is 4.75.

Turning to `O=C1Nc2c(c(=O)nc3sc([N+](=O)[O-])cn23)C(c2ccccc2C(F)(F)F)N1` (configuration not stated), the pIC50 is 4.75.

For the origin of these results see BindingDB's records for doi:10.1016/j.bmcl.2013.01.031 (Birla Institute of Technology, 2013).
